In assay [1] the test system is Staphylococcus aureus. The experiment in a line: Antibacterial activity against Staphylococcus aureus RN4220 after 24 hrs by two-fold serial dilution method. Type of assay: functional. Particulars: RN4220, 24 h. The method, boiled down: (§1)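 Broth microdilution MIC. Bacteria grown to mid-log phase in Mueller-Hinton broth, diluted 1000-fold, about 10^5 CFU/mL. Compounds from DMSO stocks, two-fold serial dilution from a final 64 µg/mL. Incubation at 37 °C for 24 h. Growth read as absorbance at 630 nm on a microplate reader. Run in triplicate.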

The test system of assay [2] is Staphylococcus aureus. Nature of the assay: Antibacterial activity against Staphylococcus aureus KCTC 209 after 24 hrs by two-fold serial dilution method. The format is functional. The conditions noted are these: KCTC 209, 24 h. The method, boiled down:
(§2)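 Strains grown to mid-log phase in Mueller-Hinton broth, then diluted 1000-fold in the same broth to about 10^5 CFU/mL. Compounds were made up as DMSO stocks and two-fold serially diluted from a final top concentration of 64 µg/mL. Incubation was 37 °C for 24 h. Growth was read as absorbance at 630 nm on a microplate reader. MIC assays were run in triplicate.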

In assay [3] the test system is Staphylococcus aureus. The experiment in a line: Antibacterial activity against Staphylococcus aureus KCTC 503 after 24 hrs by two-fold serial dilution method. The format is functional. The conditions noted are these: KCTC 503, 24 h. The method, boiled down: as §2
For assay [4], the system named is Streptococcus mutans. Nature of the assay: Antibacterial activity against Streptococcus mutans 3065 after 24 hrs by two-fold serial dilution method. Type of assay: functional. Particulars: Streptococcus mutans, 3065, 24 h. The gist of the method: as §2
The subject of assay [5] is Escherichia coli. Nature of the assay: Antibacterial activity against Escherichia coli KCTC 1924 after 24 hrs by two-fold serial dilution method. Type of assay: functional. The conditions noted are these: KCTC 1924, 24 h. The gist of the method: as §2
Assay [6] has as its system Escherichia coli. The experiment in a line: Antibacterial activity against Escherichia coli CCARM 1356 after 24 hrs by two-fold serial dilution method. The format is functional. The conditions noted are these: CCARM 1356, 24 h. The method, boiled down:
as §2

Assay [7] deals with Pseudomonas aeruginosa. Nature of the assay: Antibacterial activity against Pseudomonas aeruginosa 2742 after 24 hrs by two-fold serial dilution method. The conditions noted are these: Pseudomonas aeruginosa, 2742, 24 h. Type of assay: functional. The gist of the method: as §2
For assay [8], the system named is Pseudomonas aeruginosa. The experiment in a line: Antibacterial activity against Pseudomonas aeruginosa 2004 after 24 hrs by two-fold serial dilution method. Type of assay: functional. Particulars: Pseudomonas aeruginosa, 2004, 24 h. The gist of the method: as §2
Assay [9] deals with Salmonella typhimurium. The experiment in a line: Antibacterial activity against Salmonella typhimurium 2421 after 24 hrs by two-fold serial dilution method. The format is functional, Salmonella enterica subsp. enterica serovar Typhimurium. The conditions noted are these: Salmonella enterica, 2421, 24 h. The method, boiled down: as §2
Assay [10] deals with Candida albicans. The experiment in a line: Antifungal activity against Candida albicans 7535 after 24 hrs by two-fold serial dilution method. Type of assay: functional. The conditions noted are these: Candida albicans, 7535, 24 h.
Assay [11] relates to Staphylococcus aureus. Nature of the assay: Bactericidal activity against Staphylococcus aureus RN4220 after 24 hrs by agar plate method. Type of assay: functional. The conditions noted are these: RN4220, 24 h. The gist of the method:
(§3)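 Samples of 5 µL from MIC wells with no visible growth were plated onto fresh Mueller-Hinton agar and incubated a further 24 h at 37 °C. MBC is the lowest concentration giving no visible colony growth on the agar. Assays were run in triplicate.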

The test system of assay [12] is Staphylococcus aureus. The experiment in a line: Bactericidal activity against Staphylococcus aureus KCTC 209 after 24 hrs by agar plate method. Type of assay: functional. Particulars: KCTC 209, 24 h. The method, boiled down:
as §3

The test system of assay [13] is Staphylococcus aureus. The experiment in a line: Bactericidal activity against Staphylococcus aureus KCTC 503 after 24 hrs by agar plate method. The format is functional. Particulars: KCTC 503, 24 h. The method, boiled down: (§4)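 5 µL from each well without visible growth plated on fresh Mueller-Hinton agar, then 37 °C for a further 24 h. MBC is the lowest concentration giving no visible colonies. Run in triplicate.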

The test system of assay [14] is Streptococcus mutans. Nature of the assay: Bactericidal activity against Streptococcus mutans 3065 after 24 hrs by agar plate method. The format is functional. Particulars: Streptococcus mutans, 3065, 24 h. The gist of the method:
as §3

Assay [15] concerns Escherichia coli. Nature of the assay: Bactericidal activity against Escherichia coli KCTC 1924 after 24 hrs by agar plate method. Particulars: KCTC 1924, 24 h. Type of assay: functional. The method, boiled down: as §3
For assay [16], the system named is Candida albicans. Nature of the assay: Fungicidal activity against Candida albicans 7535 after 24 hrs by agar plate method. The format is functional. Particulars: Candida albicans, 7535, 24 h.
The subject of assay [17] is Staphylococcus aureus. The experiment in a line: Antibacterial activity against methicillin-resistant Staphylococcus aureus CCARM 3167 after 24 hrs by two-fold serial dilution method. The conditions noted are these: CCARM 3167, 24 h. The format is functional. The method, boiled down:
as §1

Assay [18] has as its system Staphylococcus aureus. Nature of the assay: Antibacterial activity against methicillin-resistant Staphylococcus aureus CCARM 3506 after 24 hrs by two-fold serial dilution method. Type of assay: functional. The conditions noted are these: CCARM 3506, 24 h. The method, boiled down:
as §1

For assay [19], the system named is Staphylococcus aureus. The experiment in a line: Antibacterial activity against quinolone-resistant Staphylococcus aureus CCARM 3505 after 24 hrs by two-fold serial dilution method. Type of assay: functional. Particulars: CCARM 3505, 24 h. The gist of the method:
as §1

Assay [20] concerns Staphylococcus aureus. Nature of the assay: Antibacterial activity against quinolone-resistant Staphylococcus aureus CCARM 3519 after 24 hrs by two-fold serial dilution method. Type of assay: functional. Particulars: CCARM 3519, 24 h. The gist of the method:
as §1

Assay [21] concerns Staphylococcus aureus. Nature of the assay: Bactericidal activity against methicillin-resistant Staphylococcus aureus CCARM 3167 after 24 hrs by agar plate method. The format is functional. Particulars: CCARM 3167, 24 h. The gist of the method:
as §4

In assay [22] the test system is Staphylococcus aureus. Nature of the assay: Bactericidal activity against methicillin-resistant Staphylococcus aureus CCARM 3506 after 24 hrs by agar plate method. Type of assay: functional. The conditions noted are these: CCARM 3506, 24 h. The gist of the method: as §4
Assay [23] relates to Staphylococcus aureus. The experiment in a line: Bactericidal activity against quinolone-resistant Staphylococcus aureus CCARM 3505 after 24 hrs by agar plate method. Type of assay: functional. The conditions noted are these: CCARM 3505, 24 h. The method, boiled down: as §4
Assay [24] relates to Staphylococcus aureus. The experiment in a line: Bactericidal activity against quinolone-resistant Staphylococcus aureus CCARM 3519 after 24 hrs by agar plate method. Type of assay: functional. The conditions noted are these: CCARM 3519, 24 h. The method, boiled down:
as §4

In assay [25] the test system is Staphylococcus aureus subsp. aureus RN4220. The experiment in a line: Ratio of MBC to MIC for Staphylococcus aureus RN4220. The format is functional. The method, boiled down:
(§5)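 The ratio divides MBC by MIC for the same strain. MIC comes from two-fold broth microdilution in Mueller-Hinton broth (about 10^5 CFU/mL, 37 °C, 24 h, absorbance at 630 nm). MBC comes from subculturing 5 µL from clear wells onto Mueller-Hinton agar for another 24 h at 37 °C, taken as the lowest concentration with no colonies.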

Assay [26] deals with Staphylococcus aureus. The experiment in a line: Ratio of MBC to MIC for Staphylococcus aureus KCTC 503. The format is functional. The gist of the method: as §5

Values after ≈ are worked out from the molar mass of the structure shown.

For orientation: MIC means the lowest concentration that inhibits growth of the organism. Low values mean greater potency, high ones weaker potency. Broadly, the MBC is the smallest concentration meeting the test's criterion for killing. A lower MBC goes with more potent killing. As a reminder, the MFC is the smallest concentration meeting the test's criterion for killing the fungus.

On to `COc1c(N2CCNC(C)C2)c(F)cc2c(=O)c(C(=O)O)cn(C3CC3)c12` (stereo not given) [GATIFLOXACIN], for which the MIC in assay [1] was determined as 0.25 µg/mL (≈ 0.666 µM); in assay [2], 2 µg/mL (≈ 5.33 µM); in assay [3], 4 µg/mL (≈ 10.7 µM); in [4], 0.5 µg/mL (≈ 1.33 µM); in assay [5], 2 µg/mL (≈ 5.33 µM); in assay [6], 16 µg/mL (≈ 42.6 µM). Further, the MIC in [7] came out at 1 µg/mL (≈ 2.66 µM); in assay [8] it was 1 µg/mL (≈ 2.66 µM); in assay [9], 0.5 µg/mL (≈ 1.33 µM); in [10] it was 0.5 µg/mL (≈ 1.33 µM); in assay [17], 2 µg/mL (≈ 5.33 µM); in assay [18], 2 µg/mL (≈ 5.33 µM). Further, the MIC in assay [19] worked out at 8 µg/mL (≈ 21.3 µM); in assay [20], 4 µg/mL (≈ 10.7 µM). The MBC in assay [11] is 0.25 µg/mL (≈ 0.666 µM); in assay [12], 2 µg/mL (≈ 5.33 µM); in assay [13], 4 µg/mL (≈ 10.7 µM); in assay [14], 0.5 µg/mL (≈ 1.33 µM); in assay [15] it was 2 µg/mL (≈ 5.33 µM); in [21] it was 2 µg/mL (≈ 5.33 µM). In addition, the MBC in [22] is 2 µg/mL (≈ 5.33 µM); in assay [23] it was 8 µg/mL (≈ 21.3 µM); in assay [24], 4 µg/mL (≈ 10.7 µM). In [16], this compound gave an MFC of 0.5 µg/mL (≈ 1.33 µM).

In the case of `O=C(O)[C@H](Cc1ccccc1)N1C(=O)/C(=C/c2ccc(/C=N/n3c(-c4ccccc4)n[nH]c3=S)cc2)SC1=S`, the MIC in [1] is 8 µg/mL (≈ 14 µM); in [2] it was over 64 µg/mL; in [3], 8 µg/mL (≈ 14 µM); in [4], 8 µg/mL (≈ 14 µM); in assay [5] it was over 128 µg/mL; in [6], over 128 µg/mL. Moreover, the MIC in [7] was over 128 µg/mL; in assay [8], over 128 µg/mL; in assay [9], over 128 µg/mL; in assay [10] it was over 64 µg/mL; in assay [17], 8 µg/mL (≈ 14 µM); in [18], 8 µg/mL (≈ 14 µM). The MIC in assay [19] and in [20] was 8 µg/mL (≈ 14 µM) each time. The MBC was found to be 16 µg/mL (≈ 28 µM) in [11]; 8 µg/mL (≈ 14 µM) in assay [13]; 16 µg/mL (≈ 28 µM) in [14]; 16 µg/mL (≈ 28 µM) in [21]; 32 µg/mL (≈ 56 µM) in [22]; 32 µg/mL (≈ 56 µM) in [23]. Moreover, in assay [24], the MBC is 32 µg/mL (≈ 56 µM). For the same compound, the Ratio in [25] is listed as 2; in assay [26], “<=4”.

As for `O=C(O)[C@H](Cc1ccccc1)N1C(=O)/C(=C/c2ccc(/C=N/n3c(-c4ccccc4Cl)n[nH]c3=S)cc2)SC1=S`, the MIC was 16 µg/mL (≈ 26.4 µM) in assay [1]; over 64 µg/mL in assay [2]; 16 µg/mL (≈ 26.4 µM) in assay [3]; 16 µg/mL (≈ 26.4 µM) in [4]; over 128 µg/mL in [5]; over 128 µg/mL in [6]. Also, the MIC in [7] is over 128 µg/mL; in assay [8], over 128 µg/mL; in assay [9], over 128 µg/mL; in assay [10], over 64 µg/mL; in assay [17] it was 16 µg/mL (≈ 26.4 µM); in assay [18], 16 µg/mL (≈ 26.4 µM). Further, the MIC in assay [19] and in assay [20] was 16 µg/mL (≈ 26.4 µM) each time. Moreover, the MBC is 32 µg/mL (≈ 52.8 µM) in assay [11]; 64 µg/mL (≈ 106 µM) in assay [13]; over 128 µg/mL in [14]; 32 µg/mL (≈ 52.8 µM) in assay [21]; 64 µg/mL (≈ 106 µM) in assay [22]; over 128 µg/mL in assay [23]. The MBC in assay [24] was over 128 µg/mL. Further, the Ratio is 2 in assay [25] and “<=4” in [26].
